# In all, about 190,000 compounds went through this assay and about 1,800 (0.95%) were called active. Only a selection was taken, and actives are over-represented in it overall. Values without a mark were called inactive.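 Rule for the calls: active = activation above the screen-wide mean of compound activation plus 3 SD (cut at about 130% in these data); inactive = the rest.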
# Experiment: IL-6 driven STAT3 reporter potentiators, primary screen, U3A cells, luciferase, luminescence, MLSCN library (AID 871);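 note: 0% = background luminescence of wells with medium and substrate only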
# Settings: IL-6 STAT3-luciferase reporter, at 5.6 µM, active compounds read high, 100% = signal with IL-6 EC80 alone
# Summary of the method: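 System – human U3A cells carrying STAT3-luciferase construct · Probe or stimulus – Interleukin-6, 33 ng/mL · Schedule – compound 1 h, then IL-6 6 h at 37 °C · Signal – luminescence from STAT3-driven luciferase reporter · Evaluation – percent of IL-6-only median luminescence · Benchmarks – IL-6-only high control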
row,SMILES,activation (% of control)
1,O=C(/C(=C/c1cccc(Cl)c1)c1nc2ccccc2[nH]1)c1ccccc1,98.5%
2,O=C(O)CSCc1nc2ccccc2s1,144% (active)
3,Cc1ccc(C2=NN(C)c3nc4ccccc4n3C2)cc1,170% (active)
4,CCOc1ccc(NC(=S)N2CCC(N(C)CC3CCCO3)CC2)cc1 (stereo not given),102%
5,COc1ccc([N+](=O)[O-])cc1NC(=O)C(C)OC(=O)C1c2ccccc2Oc2ccccc21 (stereo not given),106%
6,O=C(NCc1cccs1)C1CCN(S(=O)(=O)c2ccc(Cl)cc2)CC1,104%
7,Cc1ccc(OCc2n[nH]c(=S)n2-c2ccccc2)cc1,105%
8,CSCCC(NC(=O)c1ccco1)C(=O)OCC(=O)Nc1ncc(Cl)c(C)c1Cl (stereo not given),145% (active)
9,Cc1ccc(-n2c(SCC(=O)N/N=C/C=C/c3ccccc3[N+](=O)[O-])nc3ccccc3c2=O)cc1,97.7%
10,CN(Cc1cccs1)C(=O)Cc1c[nH]c2ccccc12,86%
11,CC(C)(C)C(=O)CN1C2=NCCN2c2ccccc21,96.1%
12,CCc1ccccc1NC(=O)CN(C)C(=O)COc1ccc(C)nc1[N+](=O)[O-],104%
13,Cc1ccccc1CC1(CO)CCCN(Cc2ccc3c(c2)OCCO3)C1 (stereo not given),93.5%
14,Cc1nn2c3ccccc3nc2n(C)c1=O,91%
15,COc1ccc(CC(=O)N[C@@H](CCSC)c2nc3ccccc3[nH]2)cc1,96.5%
16,O=C(c1ccccc1)N1CCN(c2ccc([N+](=O)[O-])c(NCc3ccco3)c2)CC1,107%
17,COc1ccc2nc(/N=C(\N)NC(=O)Nc3ccccc3)nc(C)c2c1,100%
18,c1ccc2[nH]c(-c3nc4ccccc4[nH]3)nc2c1,63.1%
19,COc1ccccc1-c1nnc(SCC(=O)Nc2ccccc2)o1,91.3%
20,COc1cc(NS(=O)(=O)c2ccc(NC(=O)c3ccc(S(=O)(=O)N4CCCCC4)cc3)cc2)ncn1,97.5%
21,Cc1cccc(C(=O)Nc2nnc(Cc3c[nH]c4ccccc34)s2)c1,157% (active)
22,CN(C)S(=O)(=O)c1cccc(NC(=S)NCc2ccc3c(c2)OCO3)c1,95.2%
23,CCC(C)NC(=O)c1nn(C)c(=O)c2ccccc12 (stereo not given),100%
24,O=C(CN1CCc2ccccc21)NC(c1ccccc1)c1ccccc1,103%
25,N#Cc1ccccc1NC(=O)COc1c(Br)cc(Br)c2cccnc12,151% (active)
26,COc1ccc2c(c1)CCc1cn3ncc(C#N)c3nc1-2,100%
27,Cc1cc(O)ccc1-c1cnc2ccccc2n1,102%
28,COc1cccc(C(=O)Oc2cc(C)[nH]c(=O)c2[N+](=O)[O-])c1,101%

row,SMILES,activation (% of control)
1,C=Cn1c(C(=O)O)ccc1-c1ccc(OC)cc1,103%
2,O=C(CCc1ccc(S(=O)(=O)N2CCOCC2)cc1)Nc1ccc2ccccc2c1,104%
3,O=C(CN1CCCC1)N1CCN(c2ccccc2)CC1,104%
4,C[n+]1ccc(/C=C/c2c[nH]c3ccccc23)cc1,115%
5,O=C(C1=C(O)C(=O)N(Cc2ccccc2)C1c1cccnc1)c1ccco1 (stereo not given),100%
6,Cc1cccc(N(CC(=O)N=Nc2c(O)[nH]c3ccccc23)S(C)(=O)=O)c1C,140% (active)
7,COc1ccc(Cc2nnc(NC(=O)c3cc(OC)c(OC)c(OC)c3)s2)cc1OC,91.5%
8,CCC(C(=O)Nc1ccc2c(c1)OCCO2)c1ccccc1 (stereo not given),93.2%
9,Cc1cccc(OP(=O)(Nc2c(C)n(C)n(-c3ccccc3)c2=O)Oc2cccc(C)c2)c1,98.3%
10,Cc1ccc(N=Nc2c(C)[nH]n(-c3ccccc3)c2=O)cc1,147% (active)
11,COc1cccc2c1CCC(NC(C)=O)C2=O (stereo not given),104%
12,CCCN(CCC)c1c([N+](=O)[O-])c(=O)oc2ccccc12,96.6%
13,CCOC(=O)c1cnc2c(c(C)nn2CC)c1Cl,107%
14,Cc1c(CCO)c(=O)[nH]n1C(=O)c1c(F)cccc1F,134% (active)
15,Cc1ccc(C(=O)N/C(=C/c2ccco2)C(=O)NCCc2c[nH]c3ccccc23)cc1C,134% (active)
16,Cc1nc(C)c(C(=O)Nc2ccc(C)c(F)c2)o1,92.3%
17,CCCC1OC23CCCCC2C(C#N)(C#N)C1(C#N)C(=N)O3 (stereo not given),104%
18,Cc1cc(Cl)ccc1NC(=S)NCCCN1CCCC1=O,98.6%
19,CCOC(=O)C1(Cc2cccc(OC)c2)CCN(Cc2csc(C(C)=O)c2)CC1,92.5%
20,O=C(Cc1c[nH]c2ccccc12)OCCOC(=O)Cc1c[nH]c2ccccc12,136% (active)
21,O=C(/C=C/c1ccc(F)cc1)NCCNC(=O)/C=C/c1ccc(F)cc1,95%
22,COc1ccc(-n2c(=S)[nH]c3sc4c(c3c2=O)CCc2ccccc2-4)cc1,112%
23,COc1ccc(/C=C(\NC(=O)c2ccc(OC)c(OC)c2)C(=O)NCCc2c[nH]c3ccccc23)cc1,112%
24,Cc1ccc(/C=N/NC(=O)COc2ccccc2-c2ccccc2)cc1,148% (active)
25,COc1ccc(C(CC(=O)c2ccccc2)S(=O)(=O)c2ccccc2)cc1 (stereo not given),110%
26,COc1ccccc1-c1nnc(NC(=O)c2cccc(N3C(=O)CCC3=O)c2)o1,116%
27,NC(=O)c1ccc(NC(=O)COC(=O)C(Cc2ccccc2)NC(=O)c2ccccc2)cc1 (stereo not given),92.8%
